Experimental findings from PMC4724694 (Acta Pharmaceutica Sinica. B, 2016) are described below.

The target in data set [1] is T1, 5-LOX (Rattus norvegicus, UniProt P12527).
T1 sequence (P12527 1-673): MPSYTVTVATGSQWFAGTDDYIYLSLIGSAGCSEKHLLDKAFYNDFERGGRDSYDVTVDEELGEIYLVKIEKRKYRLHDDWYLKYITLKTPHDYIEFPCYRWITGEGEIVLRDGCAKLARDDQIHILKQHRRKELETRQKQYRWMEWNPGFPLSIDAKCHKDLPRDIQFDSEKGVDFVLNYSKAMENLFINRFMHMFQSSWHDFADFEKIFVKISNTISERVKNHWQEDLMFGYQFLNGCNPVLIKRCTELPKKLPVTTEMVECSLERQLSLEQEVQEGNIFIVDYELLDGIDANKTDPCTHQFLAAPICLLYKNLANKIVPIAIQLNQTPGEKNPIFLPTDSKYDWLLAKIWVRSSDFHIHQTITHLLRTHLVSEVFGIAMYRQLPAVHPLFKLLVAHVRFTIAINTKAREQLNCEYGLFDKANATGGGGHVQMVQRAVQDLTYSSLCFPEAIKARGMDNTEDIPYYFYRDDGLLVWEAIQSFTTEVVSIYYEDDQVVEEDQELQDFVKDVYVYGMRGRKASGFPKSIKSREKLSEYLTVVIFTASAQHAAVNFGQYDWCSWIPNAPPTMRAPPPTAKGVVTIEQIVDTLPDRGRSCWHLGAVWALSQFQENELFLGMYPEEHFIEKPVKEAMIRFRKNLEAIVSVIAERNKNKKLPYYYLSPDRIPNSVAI
Nature of the data set: Inhibition of 5-LOX product synthesis. The class given is cell-based. Conditions: for IC50: IC50 PMNL, rat peritoneal polymorphonuclear leukocytes; for inhibition at 5 µM: PMNL, read-out: Inhibition at 5 μmol/L (%).

In data set [2] the target is T2, 5-LOX (Homo sapiens, UniProt P09917).
T2 sequence (P09917 1-674): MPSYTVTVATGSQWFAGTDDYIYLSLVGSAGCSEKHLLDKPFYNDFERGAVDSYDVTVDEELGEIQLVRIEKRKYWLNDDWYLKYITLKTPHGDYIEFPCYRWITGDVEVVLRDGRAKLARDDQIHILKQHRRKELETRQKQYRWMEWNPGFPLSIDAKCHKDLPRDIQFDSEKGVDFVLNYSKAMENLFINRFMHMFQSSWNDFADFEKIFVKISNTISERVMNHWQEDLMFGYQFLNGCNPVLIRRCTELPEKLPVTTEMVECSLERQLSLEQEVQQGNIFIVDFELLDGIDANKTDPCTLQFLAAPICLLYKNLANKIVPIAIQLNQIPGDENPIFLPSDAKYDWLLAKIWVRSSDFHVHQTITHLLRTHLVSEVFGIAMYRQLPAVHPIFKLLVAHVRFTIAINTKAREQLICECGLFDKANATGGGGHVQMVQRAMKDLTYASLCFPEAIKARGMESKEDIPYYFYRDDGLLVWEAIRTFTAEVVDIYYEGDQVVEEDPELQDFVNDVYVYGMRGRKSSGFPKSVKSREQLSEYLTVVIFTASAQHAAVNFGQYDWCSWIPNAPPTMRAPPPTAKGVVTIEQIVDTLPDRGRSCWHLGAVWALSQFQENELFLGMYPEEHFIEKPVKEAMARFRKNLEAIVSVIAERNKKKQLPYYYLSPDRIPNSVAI
Nature of the data set: Inhibition of 5-LOX product synthesis. It is filed as cell-based.

In data set [3] the target is T2, 5-LOX. Nature of the data set: Cell-free 5-LOX enzymatic assay. The class given is biochemical.
Data set [4] concerns BV2 cells. Nature of the data set: LPS-induced nitric oxide. It is filed as cell-based, mouse. Conditions: LPS 200 ng/mL, 4e at 10, 50 or 100 μmol/L, 24 h. The gist of the method: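 Mouse BV2 microglia grown in DMEM with 10% FBS and penicillin-streptomycin (100 μg/mL) at 37 °C, 5% CO2. Cells trypsinized and seeded at 2×10^4 cells/well; 24 h later, test compound added with or without LPS (200 ng/mL). Supernatants collected after 24 h exposure, mixed with equal volume of Griess reagent, and nitrite read at 570 nm.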

Data set [5] relates to BV2 cells. Nature of the data set: BV2 cell viability, MTT assay. It is filed as cell-based, mouse. Conditions: tested concentrations 10, 50, 100 μmol/L, with or without LPS. On the technique in general: Tetrazolium dyes change colour on reduction, which living cells bring about.
Data set [6] deals with HT22 cells. Nature of the data set: Glutamate-induced oxidative toxicity in HT22 neuronal cells, MTT assay. The class given is cell-based, mouse. Conditions: glutamate 5 mmol/L, 24 h, 4e at 1–100 μmol/L.
Data set [7] has as its system mouse MCAO model. Conditions: in vivo, ip, 50 mg/kg.

By IC50 is commonly meant the concentration that gives 50% inhibition. A low value points to greater potency in that assay. In the case of `CC(C)(C)c1cc(NC(=O)c2cc(-c3ccc4c(c3)OCO4)n(-c3ccc(S(N)(=O)=O)cc3)n2)cc(C(C)(C)C)c1O` [4e, N-(3,5-di-tert-butyl-4-hydroxyphenyl)-5-(benzo [1, 3]dioxol-5-yl)-1-(4-amino-sulfonylphenyl)-1H-pyrazole-3-carboxamide], the half-inhibitory concentration (IC50) in data set [1] was determined as 0.69 µM; in data set [2] it was 1.08 µM; in data set [3] it was 0.133 ± 0.014 µM. Besides, the inhibition at 5 µM in data set [1] stood at 90.1%. The “LPS-induced generation of NO” value in data set [4] is recorded as “remarkably attenuated”. Besides, the “Cell viability of BV2 cells (MTT)” value in data set [5] is reported as “did not reduce the viabilities of BV2 cells”. In addition, the “Glutamate-induced HT22 cell death (MTT)” value in data set [6] is on record as “remarkably reduced glutamate-induced HT22 cell death”. Moreover, the “Cortical, striatal and hemispheric infarct volumes” value in data set [7] was “significantly decreased cortical, striatal and hemispheric infarct volumes”.

With `COc1ccc(-c2cc(C(=O)Nc3cc(C(C)(C)C)c(O)c(C(C)(C)C)c3)nn2-c2ccc(S(N)(=O)=O)cc2)cc1` [4c, N-(3,5-di-tert-butyl-4-hydroxyphenyl)-1-(4-aminosulfonylphenyl)-5-p-meth-oxyphenyl-1H-pyrazole-3-carboxamide], the IC50 was found to be 0.45 µM in data set [1], 4.87 µM in data set [2] and 0.136 ± 0.015 µM in data set [3]. For the same compound, in data set [1], the inhibition at 5 µM came to 74.9%.
